Test results published in ChEMBL document CHEMBL3871269, “Conjugates of podophyllotoxin and norcantharidin as dual inhibitors of topoisomeraseⅡ and protein phosphatase 2A” (Eur J Med Chem, 2016).
The source made the active and inactive calls. No cut-off for these calls is given here.

Columns and labels:
[1] = Cytotoxicity against human A549 cells measured after 48 hrs by MTT assay; format: functional, cell-based; conditions: A549, 48 h
How it was run: (§1)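 MTT growth assay; cells seeded at 5×10³/well in RPMI1640 with 10% heat-inactivated FBS, attached 4–6 h, then exposed to five concentrations (0.01–100 μM, compounds dissolved in saline) for 48 h at 37 °C, 5% CO₂. MTT added for 4 h, formazan dissolved in DMSO, absorbance read at 490 nm. IC50 taken from log plot of percent of control versus concentration; means ± SD of triplicate experiments.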

[2] = Cytotoxicity against human HepG2 cells measured after 48 hrs by MTT assay; format: functional, cell-based; conditions: HepG2, 48 h; how it was run: as §1
[3] = Cytotoxicity against human HeLa cells measured after 48 hrs by MTT assay; format: functional, cell-based; how it was run: as §1
[4] = Cytotoxicity against human HCT8 cells measured after 48 hrs by MTT assay; format: functional, cell-based; conditions: HCT-8, 48 h; how it was run: as §1
[5] = Cytotoxicity against human WI38 cells measured after 48 hrs by MTT assay; format: toxicity, cell-based, WI-38
How it was run: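 MTT growth inhibition in WI-38 lung fibroblasts. Cells seeded at 5×10³/well in RPMI1640 with 10% heat-inactivated FBS, attached 4–6 h, then exposed 48 h at 37 °C, 5% CO₂ to five concentrations (0.01–100 μM, saline-dissolved). MTT 4 h, DMSO solubilisation, A490. IC50 from log plot of percent control vs concentration; triplicate, mean ± SD.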

[6] = Octanol-water partition coefficient, log P of the compound; format: physicochemical
How it was run: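 Partition coefficient P = compound concentration in 1-octanol / compound concentration in water.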

[7] = Inhibition of human RBC PP2A assessed as reduction in free phosphate ion release using Lys-Arg-pThr-Ile-Arg as substrate preincubated for 10 mins followed by substrate addition measured after 60 mins by malachite green method
How it was run: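 Purified PP2A (0.6 mU/well) preincubated with inhibitor 10 min at 37 °C. Reaction started with 200 μM Lys-Arg-pThr-Ile-Arg in 50 mM Tris-HCl pH 7.0, 100 μM CaCl₂; 60 min at room temperature. Released phosphate read by malachite green at 650 nm after 10 min; enzyme-plus-buffer blanks. IC50 from dose–response; mean of three independent experiments in duplicate.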

Homo sapiens [8] = species: Homo sapiens; test: Inhibition of human topoisomerase-2 catalytic activity assessed as reduction in pBR322 supercoiled DNA relaxation at 100 uM measured after 60 mins by ethidium bromide staining agarose gel electrophoresis
How it was run: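 Kit-based relaxation assay: supercoiled pBR322 plasmid DNA (250 ng/μL) with topoisomerase II (4 units) in kit assay buffer, 20 μL final, 60 min at 37 °C. Reaction stopped with 10% SDS, proteinase K treated, chloroform/isoamyl alcohol (24:1) extracted. Products resolved on 1% agarose in TAE (pH 8.0), ethidium bromide stained. Test concentrations 50 and 100 μM.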

HepG2 [9] = test: Inhibition of PP2A in human HepG2 cells assessed as residual activity by measuring phosphopeptide substrate level at 1 uM using RRAT(pT)VA as substrate preincubated for 24 hrs followed by substrate addition measured after 30 mins by molybdate dye based assay relative to control; format: cell-based
How it was run: (§2)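 HepG2 cells treated 24 h in six-well plates, lysed, endogenous phosphate removed. Lysate incubated 30 min at 37 °C with phosphopeptide RRAT(pT)VA (5 μL of 1 mM). Stopped with molybdate dye mix; A600 after 15 min. Activity from phosphate standard curve, expressed relative to untreated control; mean ± SD.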

HepG2 [10] = test: Inhibition of PP2A in human HepG2 cells assessed as residual activity by measuring phosphopeptide substrate level at 2 uM using RRAT(pT)VA as substrate preincubated for 24 hrs followed by substrate addition measured after 30 mins by molybdate dye based assay relative to control; format: cell-based; how it was run: as §2
HepG2 [11] = test: Inhibition of PP2A in human HepG2 cells assessed as residual activity by measuring phosphopeptide substrate level at 5 uM using RRAT(pT)VA as substrate preincubated for 24 hrs followed by substrate addition measured after 30 mins by molybdate dye based assay relative to control; format: cell-based; how it was run: as §2
HepG2 [12] = test: Inhibition of PP2A in human HepG2 cells assessed as reduction in phosphopeptide substrate level using RRAT(pT)VA as substrate preincubated for 24 hrs followed by substrate addition measured after 30 mins by molybdate dye based assay; format: cell-based; how it was run: as §2
Homo sapiens [13] = species: Homo sapiens; test: Inhibition of human topoisomerase-2 catalytic activity assessed as reduction in pBR322 supercoiled DNA relaxation up to 100 uM measured after 60 mins by ethidium bromide staining agarose gel electrophoresis
How it was run: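 Relaxation assay with supercoiled pBR322 (250 ng/μL) and topoisomerase II (4 units) in kit buffer, 20 μL, 60 min at 37 °C. Compound at 50 or 100 μM. Stopped with 10% SDS, proteinase K, chloroform/isoamyl alcohol extraction. Run on 1% agarose in TAE pH 8.0, ethidium bromide stained.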

HepG2 [14] = test: Induction of cell cycle arrest in human HepG2 cells assessed as accumulation at G2/M phase measured after 24 hrs by propidium iodide staining based flow cytometry; format: functional
How it was run: (§3)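 HepG2 cells exposed 24 h to 0, 0.5 or 1 μM. (1–5)×10⁵ cells harvested, PBS-washed, fixed in 70% ice-cold ethanol at least overnight. Stained 15 min in dark with 1% Triton X-100, 0.01% RNase, 0.05% PI. Cell-cycle distribution by flow cytometry.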

HepG2 [15] = test: Induction of cell cycle arrest in human HepG2 cells assessed as accumulation at G2/M phase at 0.5 uM measured after 24 hrs by propidium iodide staining based flow cytometry (reference value: 9.4%); format: functional
HepG2 [16] = test: Induction of cell cycle arrest in human HepG2 cells assessed as accumulation at G2/M phase at 1 uM measured after 24 hrs by propidium iodide staining based flow cytometry (reference value: 9.4%); format: functional
HepG2 [17] = test: Induction of cell cycle arrest in human HepG2 cells assessed as increase in cyclin B1 expression at 0.5 to 1 uM measured after 24 hrs by western blot method; format: functional, cell-based
How it was run: (§4)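 HepG2 cells grown 24 h in flasks, then treated with 0, 0.5 or 1 μM for 24 h. Lysis in Tris/NP-40/SDS buffer with protease inhibitors; Bradford protein assay. 30 μg protein on 10% or 12% SDS-PAGE, PVDF transfer, milk block 2 h. Cyclin B1 or cdc2 antibodies (1:500–1:1000) overnight at 4 °C, then secondary. β-actin loading control.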

HepG2 [18] = test: Induction of cell cycle arrest in human HepG2 cells assessed as decrease in G1 phase at 0.5 to 1 uM measured after 24 hrs by propidium iodide staining based flow cytometry; format: functional; how it was run: as §3
HepG2 [19] = test: Induction of cell cycle arrest in human HepG2 cells assessed as decrease in G1 phase by propidium iodide staining based flow cytometry; format: functional; conditions: TDE = time-dependent effect; how it was run: as §3
HepG2 [20] = test: Induction of cell cycle arrest in human HepG2 cells assessed as increase in cyclin B1 expression measured after 24 hrs by western blot method; format: functional, cell-based; how it was run: as §4
HepG2 [21] = test: Induction of cell cycle arrest in human HepG2 cells assessed as increase in cyclin cdc-2 expression measured after 24 hrs by western blot method; format: functional, cell-based; how it was run: as §4
Bos taurus = species: Bos taurus; test: Binding affinity to calf thymus DNA at 1 uM at pH 7.2 measured after 5 mins by fluorescence spectroscopic method
How it was run: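 CT DNA titrated (0–5 μM) into 1 μM compound in pH 7.2 PBS, equilibrated 5 min at 25 °C. Excitation at 318 nm, emission recorded over 280–400 nm. CT DNA samples in PBS at matching concentrations served as blanks.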

| Structure (SMILES) | IC50 [1] [µM] | IC50 [2] [µM] | IC50 [3] [µM] | IC50 [4] [µM] | IC50 at 48 h [5] [µM] | logP ([6]; read-out: logP) | IC50 [7] [µM] | other results |
| --- | --- | --- | --- | --- | --- | --- | --- | --- |
| COc1cc([C@@H]2c3cc4c(cc3[C@@H](NC(=O)[C@H](CC(C)C)N3C(=O)C5C6CCC(O6)C5C3=O)[C@H]3COC(=O)[C@H]23)OCO4)cc(OC)c1O (stereo partly drawn) | 8.11 | 10.5 | > 100 | 21.4 | 21.9 | 1.83 | > 100 |  |
| COc1cc([C@@H]2c3cc4c(cc3[C@@H](O[C@@H]3O[C@@H]5CO[C@@H](C)O[C@H]5[C@H](O)[C@H]3O)[C@H]3COC(=O)[C@H]23)OCO4)cc(OC)c1O [ETOPOSIDE] | 29.7 | 5.21 | 13.5 | 10 | 17.6 |  |  | logP [6]: 2.74; inhibition (Homo sapiens [8]): Active |
| COc1cc([C@@H]2c3cc4c(cc3[C@@H](NC(=O)[C@H](CCSC)N3C(=O)C5C6CCC(O6)C5C3=O)[C@H]3COC(=O)[C@H]23)OCO4)cc(OC)c1O (stereo partly drawn) | 6.12 | 7.04 | 2.82 | 12.3 | 30.4 | 0.93 | 1.29 |  |
| COc1cc([C@@H]2c3cc4c(cc3[C@@H](NC(=O)c3ccc(N5C(=O)C6C7CCC(O7)C6C5=O)cc3)[C@H]3COC(=O)[C@H]23)OCO4)cc(OC)c1O (stereo partly drawn) | 3.42 | 0.1 | 2.61 | 3.12 | 46.5 | 2.06 | 3.63 |  |
| COc1cc([C@@H]2c3cc4c(cc3[C@@H](NC(=O)[C@H](C(C)C)N3C(=O)C5C6CCC(O6)C5C3=O)[C@H]3COC(=O)[C@H]23)OCO4)cc(OC)c1O (stereo partly drawn) | 6.73 | 1.62 | 8.3 | 7.81 | 44.4 | 1.48 | 1.12 |  |
| COc1cc([C@@H]2c3cc4c(cc3[C@@H](NC(=O)[C@H](Cc3ccccc3)N3C(=O)C5C6CCC(O6)C5C3=O)[C@H]3COC(=O)[C@H]23)OCO4)cc(OC)c1O (stereo partly drawn) | 14.1 | 5.53 | 16 | 11.6 | 29.6 | 2.27 | > 100 |  |
| COc1cc([C@@H]2c3cc4c(cc3[C@@H](NC(=O)CCCN3C(=O)C5C6CCC(O6)C5C3=O)[C@H]3COC(=O)[C@H]23)OCO4)cc(OC)c1O (stereo partly drawn) | 4.57 | < 0.01 | 4.33 | 3.48 | > 100 | 0.68 | 0.49 | Activity (HepG2 [9]): 73%; Activity (HepG2 [10]): 32%; Activity (HepG2 [11]): 27%; inhibition (HepG2 [12]): Dose-dependent effect; inhibition (Homo sapiens [13]): Active; Activity (HepG2 [14]): Dose-dependent effect; Activity (HepG2 [15]): 27.6%; Activity (HepG2 [16]): 58.6%; Activity (HepG2 [17]): Active; Activity (HepG2 [18]): Active; Activity (HepG2 [19]): Tde; Activity (HepG2 [20]): Dose-dependent effect; Activity (HepG2 [21]): Dose-dependent effect; Activity (Bos taurus): Active |
| COc1cc([C@@H]2c3cc4c(cc3[C@@H](NC(=O)[C@H](C)N3C(=O)C5C6CCC(O6)C5C3=O)[C@H]3COC(=O)[C@H]23)OCO4)cc(OC)c1O (stereo partly drawn) | 44.5 | 13.7 | 15.1 | 16.9 | 35.6 | 0.62 | > 100 |  |
| COc1cc([C@@H]2c3cc4c(cc3[C@@H](NC(=O)[C@H](c3ccccc3)N3C(=O)C5C6CCC(O6)C5C3=O)[C@H]3COC(=O)[C@H]23)OCO4)cc(OC)c1O (stereo partly drawn) | 7.03 | 1.98 | 28.5 | 15.3 | 26.7 | 1.99 | > 100 |  |
| CC[C@H](C)[C@@H](C(=O)N[C@@H]1c2cc3c(cc2[C@@H](c2cc(OC)c(O)c(OC)c2)[C@H]2C(=O)OC[C@@H]21)OCO3)N1C(=O)C2C3CCC(O3)C2C1=O (stereo partly drawn) | 10.1 | 3.21 | 2.52 | 23.6 | 65.2 | 1.91 | 75.7 |  |
| COc1cc([C@@H]2c3cc4c(cc3[C@@H](NC(=O)CN3C(=O)C5C6CCC(O6)C5C3=O)[C@H]3COC(=O)[C@H]23)OCO4)cc(OC)c1O (stereo partly drawn) | 5.47 | 0.14 | 1.65 | 17.1 | 33.5 | 0.13 | 0.68 |  |
| O=C1OC(=O)C2C3CCC(O3)C12 (stereo not drawn) [DEMETHYL-CANTHARIDIN] | 12.2 |  |  |  | 26.7 |  | 0.48 |  |
| COc1cc([C@@H]2c3cc4c(cc3[C@@H](NC(=O)[C@H](Cc3cc5ccccc5[nH]3)N3C(=O)C5C6CCC(O6)C5C3=O)[C@H]3COC(=O)[C@H]23)OCO4)cc(OC)c1O (stereo partly drawn) | 12 | 6.84 | 2.35 | 15.2 | 72.4 | 1.69 | 58.3 |  |
| COc1cc([C@@H]2c3cc4c(cc3[C@@H](NC(=O)CCN3C(=O)C5C6CCC(O6)C5C3=O)[C@H]3COC(=O)[C@H]23)OCO4)cc(OC)c1O (stereo partly drawn) | 6.21 | 8.42 | 10.8 | 17.2 | > 100 | 0.41 | 9.52 |  |
